In one assay the test system is Klebsiella pneumoniae. In words: Antibacterial activity against multidrug-resistant Klebsiella pneumoniae ATCC 700603 assessed as zone of inhibition by disc diffusion method. In kind it is functional. (Agar diffusion results depend on both activity and mobility in agar.)
The test system of a further assay is Enterobacter cloacae. In words: Antibacterial activity against Enterobacter cloacae ATCC 23355 assessed as zone of inhibition by disc diffusion method. In kind it is functional.
The test system of the next assay is Escherichia coli. In words: Antibacterial activity against beta-lactam resistant Escherichia coli BAA 2326 assessed as zone of inhibition by disc diffusion method. Format: functional.
Assay [1] concerns Acinetobacter baumannii. In words: Antibacterial activity against multidrug-resistant Acinetobacter baumannii BAA 1605 assessed as zone of inhibition by disc diffusion method. Format: functional.
Another assay has as its system Bacillus anthracis. The experiment in a line: Antibacterial activity against Bacillus anthracis Sterne 34F2 assessed as zone of inhibition by disc diffusion method. In kind it is functional.
The subject of another assay is Enterococcus faecium. The experiment in a line: Antibacterial activity against vancomycin-resistant Enterococcus faecium ATCC 700221 assessed as zone of inhibition by disc diffusion method. In kind it is functional.
For the next assay, the system named is Enterococcus faecalis. In words: Antibacterial activity against vancomycin-susceptible Enterococcus faecalis ATCC 29212 assessed as zone of inhibition by disc diffusion method. Format: functional.
The subject of assay [2] is Staphylococcus aureus. The experiment in a line: Antibacterial activity against methicillin-susceptible Staphylococcus aureus ATCC 25923 assessed as zone of inhibition by disc diffusion method. In kind it is functional.
Assay [3] deals with Staphylococcus aureus. The experiment in a line: Antibacterial activity against hospital acquired methicillin-resistant Staphylococcus aureus ATCC 43300 assessed as zone of inhibition by disc diffusion method. Format: functional.
Assay [4] deals with Staphylococcus epidermidis. The experiment in a line: Antibacterial activity against Staphylococcus epidermidis ATCC 14990 assessed as zone of inhibition by disc diffusion method. Format: functional.
For assay [5], the system named is Acinetobacter baumannii. In words: Antibacterial activity against Acinetobacter baumannii ATCC 19606 assessed as zone of inhibition by disc diffusion method. Format: functional.
The next assay concerns Pseudomonas aeruginosa. In words: Antibacterial activity against Pseudomonas aeruginosa ATCC 15422 assessed as zone of inhibition by disc diffusion method. In kind it is functional.
Assay [6] relates to Staphylococcus aureus. In words: Antibacterial activity against methicillin-susceptible Staphylococcus aureus ATCC 25923 assessed as bacterial growth inhibition incubated for 20 hrs by broth dilution method. Format: functional. The gist of the method: (§1)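 Broth microdilution: 0.5 McFarland suspension from an overnight culture, diluted 1:100 in cation-adjusted Mueller Hinton broth (CAMHB), given serial dilutions of test agent for 20 h at 37 °C. MIC is the lowest concentration with no visible growth.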
(In general: Dilution methods test growth across graded concentrations, often in twofold steps.)

Assay [7] has as its system Staphylococcus aureus. The experiment in a line: Bactericidal activity against methicillin-susceptible Staphylococcus aureus ATCC 25923 assessed as bacterial killing incubated for over night. In kind it is functional. The gist of the method: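 5 μL from each well was spotted on agar and incubated overnight. MBC was taken as the lowest concentration with no visible growth.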

Assay [8] concerns Staphylococcus aureus. The experiment in a line: Ratio of MBC to MIC against methicillin-susceptible Staphylococcus aureus ATCC 25923. In kind it is functional. Summed up:
(§2)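 For MBC, 5 μL from each well was spotted on agar and incubated overnight; MBC is the lowest concentration with no visible growth. Ratio taken as MBC over MIC.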

The subject of assay [9] is Staphylococcus aureus. In words: Antibacterial activity against methicillin-resistant Staphylococcus aureus ATCC 43300 assessed as bacterial growth inhibition incubated for 20 hrs by broth dilution method. Format: functional. Summed up:
as §1

For assay [10], the system named is Staphylococcus aureus. In words: Bactericidal activity against methicillin-resistant Staphylococcus aureus ATCC 43300 assessed as bacterial killing incubated for over night. Format: functional. Summed up:
as §2

For assay [11], the system named is Staphylococcus aureus. In words: Ratio of MBC to MIC against methicillin-resistant Staphylococcus aureus ATCC 43300. In kind it is functional. Summed up: as §2
Assay [12] concerns Staphylococcus aureus. In words: Antibacterial activity against linezolid-resistant Staphylococcus aureus assessed as bacterial growth inhibition incubated for 20 hrs by broth dilution method. Format: functional. Summed up: as §1
Assay [13] has as its system Staphylococcus aureus. In words: Antibacterial activity against heterogeneous vancomycin-intermediate Staphylococcus aureus Mu3 ATCC 700698 assessed as bacterial growth inhibition incubated for 20 hrs by broth dilution method. Format: functional. The gist of the method: as §1
In assay [14] the test system is Staphylococcus aureus. The experiment in a line: Bactericidal activity against heterogeneous vancomycin-intermediate Staphylococcus aureus Mu3 ATCC 700698 assessed as bacterial killing incubated for over night. In kind it is functional. The gist of the method: as §2
The subject of assay [15] is Staphylococcus aureus. In words: Ratio of MBC to MIC against heterogeneous vancomycin-intermediate Staphylococcus aureus Mu3 ATCC 700698. Format: functional. Summed up:
as §2

Assay [16] deals with Staphylococcus aureus. In words: Antibacterial activity against vancomycin-intermediate resistant Staphylococcus aureus Mu50 ATCC 700699 assessed as bacterial growth inhibition incubated for 20 hrs by broth dilution method. In kind it is functional. Summed up:
as §1

Assay [17] relates to Staphylococcus aureus. The experiment in a line: Bactericidal activity against vancomycin-intermediate resistant Staphylococcus aureus Mu50 ATCC 700699 assessed as bacterial killing incubated for over night. In kind it is functional. Summed up:
as §2

Assay [18] concerns Staphylococcus aureus. The experiment in a line: Ratio of MBC to MIC against vancomycin-intermediate resistant Staphylococcus aureus Mu50 ATCC 700699. In kind it is functional. Summed up: as §2
Assay [19] relates to Staphylococcus aureus. The experiment in a line: Antibacterial activity against vancomycin-resistant Staphylococcus aureus HIP11714 assessed as inhibition of bacterial growth incubated for 20 hrs by broth microdilution method. Format: functional. As to conditions: HIP11714, 20 h. The gist of the method: as §1
Assay [20] deals with Staphylococcus aureus. The experiment in a line: Bactericidal activity against Vancomycin-resistant Staphylococcus aureus HIP11714 assessed as bacterial killing incubated for over night. Format: functional. The gist of the method:
as §2

Assay [21] relates to Staphylococcus aureus. In words: Ration of MBC to MIC against Vancomycin-resistant Staphylococcus aureus HIP11714. Format: functional. The gist of the method: as §2
The subject of assay [22] is Staphylococcus aureus. The experiment in a line: Antibacterial activity against vancomycin-intermediate Staphylococcus aureus clinical isolate 12 assessed as bacterial growth inhibition after 20 hrs by broth microdilution assay. Format: functional. Summed up:
as §1

Assay [23] relates to Staphylococcus aureus. In words: Antibacterial activity against vancomycin-resistant Staphylococcus aureus clinical isolate 10 assessed as bacterial growth inhibition after 20 hrs by broth microdilution assay. Format: functional. Summed up: as §1
Assay [24] relates to Staphylococcus aureus. The experiment in a line: Antibacterial activity against methicillin-susceptible Staphylococcus aureus ATCC 25923 in presence of glutathione. In kind it is functional. The gist of the method:
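Broth microdilution MIC: a 0.5 McFarland suspension from overnight culture was diluted 1:100 in cation-adjusted Mueller Hinton broth supplemented with glutathione 100 μM. It was exposed to serial dilutions for 20 h at 37 °C. MIC was taken as the lowest concentration with no visible growth.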

In assay [25] the test system is Staphylococcus aureus. The experiment in a line: Antibacterial activity against methicillin-susceptible Staphylococcus aureus ATCC 25923 in presence of 0.05% v/v albumin. Format: functional.
Assay [26] deals with Staphylococcus aureus. The experiment in a line: Antibacterial activity against methicillin-susceptible Staphylococcus aureus ATCC 25923 in presence of 5% v/v serum. In kind it is functional.
The test system of assay [27] is Staphylococcus aureus. The experiment in a line: Antibacterial activity against methicillin-susceptible Staphylococcus aureus ATCC 25923 in presence of 10% v/v serum. Format: functional.
For assay [28], the system named is Staphylococcus aureus. In words: Induction of intracellular oxidant species generation in Staphylococcus aureus ATCC 25923 after 1 hr by colorimetric based NBT assay. Format: functional, organism-based. The gist of the method:
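Cells at OD600 1.5 in HBSS mixed with 1 mg/mL aqueous NBT and agent (added from 2 mM stock) or DMSO/water, shaken for 1 h at 37 °C. Stopped with 0.1 M HCl and centrifuged; pellet formazan solubilized in DMSO/KOH/HBSS and read at OD560.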

The subject of assay [29] is Staphylococcus aureus. In words: Induction of intracellular oxidant species generation in Staphylococcus aureus ATCC 25923 by DCFH-DA dye based fluorescence assay. In kind it is functional, organism-based. Summed up:
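OD600 1.5 suspension of S. aureus […] in HBSS given agent (from 2 or 10 mM stock), DMSO or water, then DCFH diacetate from a 100 μM stock in DMSO. Intracellular oxidation read by fluorescence (ex 485, em 535 nm).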

≈ marks a conversion by molar mass, not a printed value. Calls of active or inactive are those of the source. The rule behind the calls is not given here.

In general, MIC refers to the lowest concentration that inhibits growth of the organism. What is called MBC is the lowest tested concentration that kills the bacteria rather than only halting them. The MIC50 is the lowest concentration that inhibits either 50% of growth or 50% of the strains tested, depending on the study. As usually defined, the MIC90 is an inhibitory concentration at the 90% level, which refers to growth in some studies and to a panel of isolates in others. Take `CCCCCCCSSc1ccccn1`: the “diameter of the inhibition zone (DIZ)” value in the assay with Klebsiella pneumoniae worked out at 0 mm; in the assay on Enterobacter cloacae, 0 mm; with Escherichia coli, 0 mm; in the assay on Acinetobacter baumannii [1], 0 mm; in the assay on Bacillus anthracis it was 50 mm; in the assay on Enterococcus faecium, 10 mm. The “diameter of the inhibition zone (DIZ)” value is given as 10 mm in the assay on Enterococcus faecalis; over 50 mm in the assay on Staphylococcus aureus [2]; 46 mm in the assay with Staphylococcus aureus [3]; over 50 mm in assay [4]; 0 mm in the assay with Acinetobacter baumannii [5]; 0 mm in the assay with Pseudomonas aeruginosa. The MIC with Staphylococcus aureus [6] was 12.5 µM (≈ 3.02 µg/mL); with Staphylococcus aureus [9], 6.25 µM (≈ 1.51 µg/mL); in the assay with Staphylococcus aureus [12] it was 25 µM (≈ 6.04 µg/mL); in the assay on Staphylococcus aureus [13] it was 12.5 µM (≈ 3.02 µg/mL); in the assay with Staphylococcus aureus [16] it was 3.13 µM (≈ 0.756 µg/mL); with Staphylococcus aureus [19], 6.25 µM (≈ 1.51 µg/mL). In addition, the minimum inhibitory concentration (MIC) in the assay with Staphylococcus aureus [24] was determined as 50 µM; with Staphylococcus aureus [25], 12.5 µM; in the assay on Staphylococcus aureus [26], 25 µM; with Staphylococcus aureus [27], 25 µM. In addition, the MBC in the assay on Staphylococcus aureus [7] was over 50 µM; with Staphylococcus aureus [10], over 50 µM; in the assay on Staphylococcus aureus [14], over 50 µM; in the assay on Staphylococcus aureus [17], 25 µM (≈ 6.04 µg/mL); in the assay with Staphylococcus aureus [20], over 50 µM. Moreover, the Ratio in the assay on Staphylococcus aureus [8] was over 4; in the assay on Staphylococcus aureus [11], over 8; with Staphylococcus aureus [15], over 4; in the assay on Staphylococcus aureus [18], 8; in the assay with Staphylococcus aureus [21], over 8. Moreover, the figures for the MIC50 with Staphylococcus aureus [22] and in the assay on Staphylococcus aureus [23] were 12.5 µM (≈ 3.02 µg/mL) and 6.25 µM (≈ 1.51 µg/mL), respectively. For the same molecule, the MIC90 in the assay with Staphylococcus aureus [22] and in the assay on Staphylococcus aureus [23] was 12.5 µM (≈ 3.02 µg/mL) each time.
In the case of `Oc1cc(Cl)ccc1Oc1ccc(Cl)cc1Cl`, the outcome with Staphylococcus aureus [28] and in the assay with Staphylococcus aureus [29] was Active.
